From ChEMBL document CHEMBL1124328, “Hypoxia-selective antitumor agents. 1. Relationships between structure, redox properties and hypoxia-selective cytotoxicity for 4-substituted derivatives of nitracrine” (J Med Chem, 1989)

Tests used:
[1] = Cytotoxicity was measured under aerobic conditions by the clonogenic assay against Chinese hamster ovary (subline AA8) cells; assay type: cell-based, Cricetulus griseus; set-up: unit not given here
Outline: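 CHO AA8 cells were grown in alpha MEM with 10% FCS, then taken to unfed plateau phase in spinner flasks (1.0–1.3 × 10⁶ cells/mL). Cells were resuspended in 5% FCS medium, and cells and drug were pre-equilibrated separately for 45 min at 37 °C under flowing 5% CO₂ in air. Exposure was as stirred suspension for up to 3 h, with plating efficiency sampled over time. CT₁₀ is the concentration × time giving 10% survival.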

[2] = Compound''s one-electron reduction potential (E(1)) has been measured by radiolysis at pH 7
Outline: (§1)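 Pulse radiolysis on a 1.8 MV linac (ca. 3 Gy in 0.2 μs) of solutions at 21 °C in a 2-cm pathlength cell, buffered at pH 7 with 2 mM sodium phosphate. Dose was set by aerated 10 mM KSCN absorbance at 472 nm. The equilibrium constant K for ArNO₂/ArNO₂•⁻ versus benzylviologen came from radical ratios over various substrate concentrations. E(1) was derived from K relative to E(BV²⁺/BV•⁺).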

Nucleic Acid = assay: Logarithm of association constant for binding to poly[d(A-T)], determined by ethidium displacement; assay type: nucleic-acid assay
Outline: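 Ethidium displacement assay with poly[d(A-T)], giving log association constant. No quenching corrections were applied.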

[3] = Compound's one-electron reduction potential (E(1)) has been measured by radiolysis at pK1
Outline: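 Calculated from E(1) measured at pH 7 using the paper's pH-dependence expression. Side-chain pKa values (pK2, pKr2) were assumed equal for all derivatives, and the acridine radical pKa was assumed 4.3 pH units above pK1.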

[4] = Dissociation constant was determined; assay type: physicochemical
[5] = Ratio of cytotoxicity determined in air to that of cytotoxicity determined in N2 was measured under aerobic conditions to hypoxic conditions by the clonogenic assay against Chinese hamster ovary (subline AA8) cells; assay type: cell-based, Cricetulus griseus; details: subline AA8 (CHO-AA8)
Outline: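 Clonogenic survival of plateau-phase AA8 cells in stirred suspension at 37 °C. Cells and drug were pre-gassed separately for 45 min with 5% CO₂ in air or in N₂, then mixed using a gas-purged syringe. Plating efficiency was sampled over up to 3 h. Drug levels were chosen to give similar killing rates under both gases. Ratio = CT₁₀(air)/CT₁₀(N₂), where CT₁₀ is concentration × time for 10% survival.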

[6] = Equilibrium constant measured by the pulse radiolysis at pH 7; assay type: ADME; outline: as §1
[7] = Dissociation constant of the compound; assay type: physicochemical
[8] = Relative lipophilicity of the compound; assay type: physicochemical; details: octanol/water

Row | SMILES | E [2] [mV] | Log K (Nucleic Acid) | E [3] [mV] | pKa [4] | K [6] [M⁻¹] | pKa [7] | Rm [8] | Log Ke (Nucleic Acid) | CT10 [1] | selectivity ratio [5]
1 | COC(=O)c1ccc([N+](=O)[O-])c2c(NCCCN(C)C)c3ccccc3nc12 | -244 | 6.06 M-1 | -164 | 5.35 | 175 | – | – | – | 8 | 0.32
2 | CN(C)CCCNc1c2ccccc2nc2c(F)ccc([N+](=O)[O-])c12 | -354 | 6.15 M-1 | -277 | – | 2.4 | 5.41 | -0.46 | – | 2 | 5.3
3 | CN(C)CCCNc1c2ccccc2nc2c(N(CCO)CCO)ccc([N+](=O)[O-])c12 | – | – | – | – | – | 6.53 | -0.74 | 6.73 M-1 | 540 | 6
4 | CN(C)CCCNc1c2ccccc2nc2c(Cl)ccc([N+](=O)[O-])c12 | -325 | 5.95 M-1 | -225 | – | 7 | 5 | -0.25 | – | 0.68 | 13.6

The next lines start with results.

Row | E [2] [mV] | Log K (Nucleic Acid) | E [3] [mV] | pKa [4] | K [6] [M⁻¹] | pKa [7] | Rm [8] | Log Ke (Nucleic Acid) | SMILES | CT10 [1] | selectivity ratio [5]
5 | -321 | 7.23 M-1 | -292 | – | 8.8 | 6.29 | -0.76 | – | Cc1ccc([N+](=O)[O-])c2c(NCCCN(C)C)c3ccccc3nc12 | 2 | 10
6 | -303 | 6.92 M-1 | -270 | – | 18 | 6.21 | -0.85 | – | CN(C)CCCNc1c2ccccc2nc2cccc([N+](=O)[O-])c12 [NITRACRINE] | 0.47 | 9.9
7 | -334 | 7.11 M-1 | -314 | – | 5.3 | 6.47 | -0.63 | – | CN(C)CCCNc1c2ccccc2nc2c(N(C)C)ccc([N+](=O)[O-])c12 | 720 | 16
8 | -314 | 6.5 M-1 | -280 | – | 11.7 | 6.2 | -0.29 | – | CC(=O)OCCN(CCOC(C)=O)c1ccc([N+](=O)[O-])c2c(NCCCN(C)C)c3ccccc3nc12 | 575 | 11.5
9 | -361 | 6.76 M-1 | -346 | – | 1.9 | 6.61 | -0.88 | – | COc1ccc([N+](=O)[O-])c2c(NCCCN(C)C)c3ccccc3nc12 | 22 | 16
